From ChEMBL document CHEMBL1955770, “Inhibition of S/G2 phase CDK4 reduces mitotic fidelity” (J Biol Chem, 2006)
The source made the active and inactive calls. The calls are words filed in the database; no cut-off is given here.

Key:
[1] = biological target: Cyclin-dependent kinase 4/cyclin D1 (Homo sapiens, UniProt P11802); test: Inhibition of human GST-tagged CDK4-cyclin D1 using his-tagged Rb as substrate after 30 mins by scintillation counting method; format: protein-complex assay
[2] = biological target: Hepatocyte growth factor receptor (Homo sapiens, UniProt P08581); test: Inhibition of c-Met using fluorescent substrate by IMAP assay
Procedure, shortened: (§1)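 Run in-house using IMAP: phosphorylated fluorescent peptide substrate binds preferentially to immobilized metal beads, which quantifies kinase activity. ATP at 3× the Km of each enzyme.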

[3] = biological target: Proto-oncogene tyrosine-protein kinase Src (Homo sapiens, UniProt P12931); test: Inhibition of Src using fluorescent substrate by IMAP assay; procedure, shortened: as §1
[4] = Inhibition of AKT using fluorescent substrate by IMAP assay; procedure, shortened: as §1
[5] = Cell cycle arrest in Rb-competent human SK-MEL-13 cells assessed as accumulation at G2/M phase at 2 uM after 24 hrs by FACS analysis; format: functional
Procedure, shortened: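 Ethanol-fixed cells stained with propidium iodide/RNase A, DNA content read by FACS, phase and sub-diploid fractions calculated with ModFit.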

HCT-116 [6] = test: Cell cycle arrest in Rb-competent human HCT116 cells assessed as […] at IC90 after 24 hrs using BrdUrd staining by FACS analysis (Rvb =38 %); format: functional
HCT-116 [7] = test: Cell cycle arrest in Rb-competent human HCT116 cells assessed as accumulation at S phase at 3 times IC90 after 24 hrs using BrdUrd staining by FACS analysis (Rvb =38 %); format: functional
COLO 205 [8] = test: Antiproliferative activity against human COLO205 cells assessed as inhibition of S phase after 48 hrs by MTT assay; format: functional, cell-based; conditions: COLO 205, 48 h
Procedure, shortened: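 Cells grown in DMEM with 3 mM HEPES and 10% Serum Supreme at 37 °C, 5% CO2. Proliferation read by MTT assay 48 h after drug addition; IC50 given as mean of two separate determinations, each in duplicate.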

[9] = Cell cycle arrest in human SK-MEL-13 cells assessed as accumulation at S phase at 2 uM treated 1 hr and measured 8 hr post double hydroxyurea-synchrony release using propidium iodide staining by FACS analysis (reference value: 74 %); format: functional, cell-based
Procedure, shortened: (§2)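 SK-Mel-13 cells synchronized with 2 mM hydroxyurea, then treated with 2 μM CDK4 inhibitor or left untreated 1 h after release. Harvested at indicated times post-release, ethanol-fixed, propidium iodide/RNase stained, and DNA content read by FACS. Proportions of G1, S and G2/M cells derived with ModFit.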

[10] = Cell cycle arrest in human SK-MEL-13 cells assessed as accumulation at G1 phase at 2 uM treated 1 hr and measured 10 hr post double hydroxyurea-synchrony release using propidium iodide staining by FACS analysis (reference value: 14 %); format: functional, cell-based; procedure, shortened: as §2
[11] = Cell cycle arrest in human SK-MEL-13 cells assessed as accumulation at G2/M phase at 2 uM treated 1 hr and measured 10 hr post double hydroxyurea-synchrony release using propidium iodide staining by FACS analysis (reference value: 70 %); format: functional, cell-based; procedure, shortened: as §2
A2058 [12] = test: Cell cycle arrest in human A2058 cells assessed as accumulation at S phase at 2 uM treated 1 hr and measured 10 hr post double hydroxyurea-synchrony release using propidium iodide staining by FACS analysis (reference value: 35 %); format: functional
A2058 [13] = test: Cell cycle arrest in human A2058 cells assessed as accumulation at S phase at 2 uM treated 1 hr and measured 12 hr post double hydroxyurea-synchrony release using propidium iodide staining by FACS analysis (reference value: 47 %); format: functional
A2058 [14] = test: Cell cycle arrest in human A2058 cells assessed as effect on G2/M phase progression at 2 uM treated 6 hr post double hydroxyurea-synchrony release using propidium iodide staining by FACS analysis; format: functional, cell-based
HeLa [15] = test: Cell cycle arrest at G2 phase in human HeLa cells assessed as decrease in Cyclin A-CDK2 level at 2 uM treated at early S phase measured after 6-14 hr post thymidine-synchrony release by immunoblot method relative to untreated control; format: functional, cell-based
HeLa [16] = test: Cell cycle arrest at G2 phase in human HeLa cells assessed as increase in Wee1 level at 2 uM treated at early S phase measured after 8-14 hr post-synchrony release by immunoblot method; format: functional, cell-based
HeLa [17] = test: Cell cycle arrest at G2 phase in human HeLa cells at 2 uM treated 8 hr and measured 12 hr post-synchrony release using Propidium iodide staining by FACS analysis; format: functional, cell-based
RKO = test: Toxicity in human RKO cells at IC50 after 3 days by MTT assay; format: cell-based; conditions: 72 h
COLO 205 [18] = test: Toxicity in human COLO205 cells at IC50 after 3 days by MTT assay; format: cell-based; conditions: colo 205, 72 h
HCT-116 [19] = test: Toxicity in human HCT116 cells at 8 uM by MTT assay; format: cell-based; conditions: hct-116, 8 µM
HeLa [20] = test: Cell cycle arrest in synchronized human HeLa cells assessed as inhibition of cytokinesis at 2 uM by time-lapse microscopy; format: functional
HeLa [21] = test: Induction of abberent mitosis in synchronized human HeLa cells expressing GFP-H2B assessed as micronuclei formation at 2 uM treated 1 hr and measured 12 hr post thymidine-synchrony release by time-lapse microscopy; format: functional, cell-based
HeLa [22] = test: Effect on aurora B protein expression in human HeLa cells at 2 uM measured 14 hr post thymidine-synchrony release by immunoblot analysis; format: functional, cell-based
Procedure, shortened: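 Synchronized HeLa cells given 2 μM CDK4 inhibitor in early S phase and harvested at set times post-release. Lysed in supplemented NETN buffer on ice for 20 min. Lysates run on SDS-PAGE and immunoblotted for survivin, borealin and other chromosomal passenger proteins, with ECL detection. Cyclin D3 served as loading control.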

HeLa [23] = test: Cell cycle arrest in human HeLa cells assessed as accumulation at G2/M phase at 2 uM treated 4 hr and measured 8 hr post double thymidine-synchrony release using propidium iodide staining by FACS analysis (reference value: 86 %); format: functional
Procedure, shortened: (§3)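 Cells harvested at set times post-release, fixed in 70% ethanol, stained with 5 μg/ml propidium iodide plus 0.5 mg/ml RNase A, and analysed by flow cytometry. Cell-cycle phase fractions calculated by ModFit.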

HeLa [24] = test: Cell cycle arrest in human HeLa cells assessed as accumulation at G1 phase at 2 uM treated 6 hr and measured 8 hr post double thymidine-synchrony release using propidium iodide staining by FACS analysis (reference value: 6 %); format: functional
HeLa [25] = test: Cell cycle arrest in human HeLa cells assessed as accumulation at G1 phase at 2 uM treated 4 hr and measured 10 hr post double thymidine-synchrony release using propidium iodide staining by FACS analysis (reference value: 68 %); format: functional
HeLa [26] = test: Cell cycle arrest in human HeLa cells assessed as accumulation at S phase at 2 uM treated 4 hr and measured 10 hr post double thymidine-synchrony release using propidium iodide staining by FACS analysis (reference value: 1 %); format: functional; procedure, shortened: as §3
HeLa [27] = test: Cell cycle arrest in human HeLa cells assessed as accumulation at G2/M phase at 2 uM treated 6 hr and measured 10 hr post double thymidine-synchrony release using propidium iodide staining by FACS analysis (reference value: 31 %); format: functional; procedure, shortened: as §3
HeLa [28] = test: Cell cycle arrest in human HeLa cells assessed as accumulation at G1 phase at 2 uM treated 4 hr and measured 12 hr post double thymidine-synchrony release using propidium iodide staining by FACS analysis (reference value: 81 %); format: functional

Sequence of Hepatocyte growth factor receptor (P08581 whole entry): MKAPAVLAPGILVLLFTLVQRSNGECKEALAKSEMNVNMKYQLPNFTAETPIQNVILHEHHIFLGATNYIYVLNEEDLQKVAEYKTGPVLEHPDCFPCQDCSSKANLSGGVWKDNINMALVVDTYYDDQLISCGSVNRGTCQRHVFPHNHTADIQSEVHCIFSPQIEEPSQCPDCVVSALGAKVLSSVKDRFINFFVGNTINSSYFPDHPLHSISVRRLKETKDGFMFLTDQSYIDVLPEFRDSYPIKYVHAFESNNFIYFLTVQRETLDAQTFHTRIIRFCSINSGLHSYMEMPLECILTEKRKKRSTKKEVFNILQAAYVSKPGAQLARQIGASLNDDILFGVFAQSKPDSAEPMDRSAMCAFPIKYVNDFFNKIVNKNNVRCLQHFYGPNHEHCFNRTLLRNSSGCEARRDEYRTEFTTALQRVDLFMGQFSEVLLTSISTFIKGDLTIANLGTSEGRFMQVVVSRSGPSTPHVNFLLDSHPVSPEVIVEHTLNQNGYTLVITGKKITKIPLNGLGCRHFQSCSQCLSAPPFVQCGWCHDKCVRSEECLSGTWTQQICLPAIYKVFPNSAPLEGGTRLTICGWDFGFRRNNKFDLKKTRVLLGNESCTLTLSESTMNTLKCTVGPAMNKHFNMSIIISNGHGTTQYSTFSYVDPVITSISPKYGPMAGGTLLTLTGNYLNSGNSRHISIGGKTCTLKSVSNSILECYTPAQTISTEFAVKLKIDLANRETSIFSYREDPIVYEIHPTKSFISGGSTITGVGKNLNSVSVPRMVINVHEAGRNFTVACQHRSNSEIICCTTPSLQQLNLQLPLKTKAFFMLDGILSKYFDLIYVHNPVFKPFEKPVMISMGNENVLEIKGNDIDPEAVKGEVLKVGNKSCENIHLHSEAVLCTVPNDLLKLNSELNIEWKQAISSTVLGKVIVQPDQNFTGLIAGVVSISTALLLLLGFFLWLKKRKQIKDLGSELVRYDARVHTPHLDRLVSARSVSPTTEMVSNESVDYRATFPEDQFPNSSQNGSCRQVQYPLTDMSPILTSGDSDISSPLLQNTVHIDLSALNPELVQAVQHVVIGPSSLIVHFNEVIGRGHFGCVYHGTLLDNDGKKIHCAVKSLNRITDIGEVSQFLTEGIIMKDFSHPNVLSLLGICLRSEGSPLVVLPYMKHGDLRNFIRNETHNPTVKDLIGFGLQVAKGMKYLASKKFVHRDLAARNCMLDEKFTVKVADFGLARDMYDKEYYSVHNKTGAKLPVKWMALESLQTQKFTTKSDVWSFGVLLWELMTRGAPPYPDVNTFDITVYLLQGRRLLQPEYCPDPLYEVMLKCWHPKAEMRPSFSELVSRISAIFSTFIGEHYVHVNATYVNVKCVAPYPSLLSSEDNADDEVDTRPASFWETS
Sequence of Proto-oncogene tyrosine-protein kinase Src (P12931 2-536 limits assumed): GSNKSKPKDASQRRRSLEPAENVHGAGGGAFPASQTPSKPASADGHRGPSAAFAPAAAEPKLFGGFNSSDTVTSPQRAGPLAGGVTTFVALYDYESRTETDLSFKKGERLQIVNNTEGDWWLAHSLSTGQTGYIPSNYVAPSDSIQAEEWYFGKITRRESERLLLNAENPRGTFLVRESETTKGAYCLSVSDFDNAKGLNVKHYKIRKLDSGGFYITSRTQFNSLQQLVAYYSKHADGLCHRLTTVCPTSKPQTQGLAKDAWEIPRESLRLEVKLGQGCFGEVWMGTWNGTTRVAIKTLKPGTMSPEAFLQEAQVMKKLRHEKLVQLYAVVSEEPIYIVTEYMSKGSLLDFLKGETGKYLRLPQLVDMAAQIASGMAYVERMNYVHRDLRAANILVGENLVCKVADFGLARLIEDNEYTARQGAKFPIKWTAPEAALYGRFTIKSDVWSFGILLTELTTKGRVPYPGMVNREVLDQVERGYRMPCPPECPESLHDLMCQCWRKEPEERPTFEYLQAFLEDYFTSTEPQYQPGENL
Sequence of Cyclin-dependent kinase 4/cyclin D1 (P11802 whole entry): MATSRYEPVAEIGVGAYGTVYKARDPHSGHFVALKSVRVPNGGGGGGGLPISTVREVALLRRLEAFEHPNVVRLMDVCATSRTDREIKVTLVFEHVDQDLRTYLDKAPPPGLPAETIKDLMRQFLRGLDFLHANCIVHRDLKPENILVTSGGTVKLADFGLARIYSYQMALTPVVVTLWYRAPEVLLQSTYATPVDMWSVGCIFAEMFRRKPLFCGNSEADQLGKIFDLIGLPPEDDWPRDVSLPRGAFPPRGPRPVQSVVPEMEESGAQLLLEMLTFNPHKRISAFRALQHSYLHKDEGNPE
Sequence of Cyclin-dependent kinase 4/cyclin D1 (P24385 whole entry, further chain): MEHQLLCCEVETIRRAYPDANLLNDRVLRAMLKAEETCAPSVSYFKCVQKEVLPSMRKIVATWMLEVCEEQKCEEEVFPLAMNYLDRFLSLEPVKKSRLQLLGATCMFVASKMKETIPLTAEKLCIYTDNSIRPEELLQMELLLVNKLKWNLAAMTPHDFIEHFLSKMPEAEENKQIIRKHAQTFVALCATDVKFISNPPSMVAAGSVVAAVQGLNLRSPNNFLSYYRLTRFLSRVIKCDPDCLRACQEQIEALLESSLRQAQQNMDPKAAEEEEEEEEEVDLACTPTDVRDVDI

IC50 [1] | IC50 [2] | IC50 [3] | IC50 [4] | IC50 (COLO 205 [8]) | Compound | Activity [5] | Activity (HCT-116 [6]) | Activity (HCT-116 [7]) | Activity [9] | Activity [10] | Activity [11] | Activity (A2058 [12]) | Activity (A2058 [13]) | Activity (A2058 [14]) | Activity (HeLa [15]) | Activity (HeLa [16]) | Activity (HeLa [17]) | Activity (RKO) | Activity (COLO 205 [18]) | Activity (HCT-116 [19]) | other results
0.02 µM | > 20 µM | 3.48 µM | > 200 µM | 0.56 µM | COc1cccc(C(=O)c2sc(Nc3ccc(N4CCN(C(C)C)CC4)cc3)nc2N)c1 | 19% | 11% | 4% | 18% | 11% | 75% | 36% | 40% | inactive | Active | Active | Active | Toxic | Toxic | Toxic | inhibition at 2 µM (HeLa [20]): 20%; Activity (HeLa [21]): Active; Activity (HeLa [22]): inactive; Activity (HeLa [23]): 91%; Activity (HeLa [24]): 7%; Activity (HeLa [25]): 12%; Activity (HeLa [26]): 0%; Activity (HeLa [27]): 43%; Activity (HeLa [28]): 36%
0.02 µM | > 20 µM | 3.21 µM | > 200 µM | 2.04 µM | CN1CCN(c2ccc(Nc3nc(N)c(C(=O)c4ccc5c(c4)OCCO5)s3)cc2)CC1 | 19% | 11% | 4% | 18% | 11% | 75% | 36% | 40% | inactive | Active | Active | Active | Toxic | Toxic | Toxic | inhibition at 2 µM (HeLa [20]): 20%; Activity (HeLa [21]): Active; Activity (HeLa [22]): inactive; Activity (HeLa [23]): 91%; Activity (HeLa [24]): 7%; Activity (HeLa [25]): 12%; Activity (HeLa [26]): 0%; Activity (HeLa [27]): 43%; Activity (HeLa [28]): 36%
